Data: ChEMBL document CHEMBL2086315, “Flabelliferins A and B, sesterterpenoids from the South Pacific sponge Carteriospongia flabellifera” (J Nat Prod, 2012)
The source made the active and inactive calls. The rule behind the calls is not given here.

Tests used:
[1] = target: Endothelial PAS domain-containing protein 1 (Homo sapiens) (UniProt Q99814); assay: Inhibition of HIF-2alpha expressed in 786O cells assessed as inhibition of VEGF expression by luciferase reporter gene assay; type: cell-based
Chain of Endothelial PAS domain-containing protein 1 (Homo sapiens) (Q99814 whole entry, the tested form may be a part): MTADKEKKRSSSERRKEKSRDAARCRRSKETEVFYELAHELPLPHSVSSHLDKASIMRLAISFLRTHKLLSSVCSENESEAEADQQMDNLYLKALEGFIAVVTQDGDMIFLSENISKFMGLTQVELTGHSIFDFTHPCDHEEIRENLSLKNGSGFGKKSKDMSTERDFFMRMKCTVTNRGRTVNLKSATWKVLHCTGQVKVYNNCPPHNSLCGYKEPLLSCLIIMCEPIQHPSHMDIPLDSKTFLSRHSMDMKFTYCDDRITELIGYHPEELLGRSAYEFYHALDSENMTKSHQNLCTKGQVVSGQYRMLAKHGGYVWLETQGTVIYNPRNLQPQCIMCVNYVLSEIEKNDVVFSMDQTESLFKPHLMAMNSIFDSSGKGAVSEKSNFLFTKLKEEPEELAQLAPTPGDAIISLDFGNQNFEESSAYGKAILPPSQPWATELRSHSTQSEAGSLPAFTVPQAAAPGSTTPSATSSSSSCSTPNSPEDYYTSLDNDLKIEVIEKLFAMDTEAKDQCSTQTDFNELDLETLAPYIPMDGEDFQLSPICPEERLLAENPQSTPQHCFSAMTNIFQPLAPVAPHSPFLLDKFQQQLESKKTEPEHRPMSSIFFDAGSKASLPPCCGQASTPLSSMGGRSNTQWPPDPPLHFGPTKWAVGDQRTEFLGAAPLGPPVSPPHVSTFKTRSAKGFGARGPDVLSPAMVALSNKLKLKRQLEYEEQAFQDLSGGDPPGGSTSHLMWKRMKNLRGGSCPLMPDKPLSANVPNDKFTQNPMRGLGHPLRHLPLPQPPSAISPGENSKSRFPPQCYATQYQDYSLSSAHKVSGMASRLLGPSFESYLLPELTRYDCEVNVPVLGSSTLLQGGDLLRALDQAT

KM12 [2] = assay: Growth inhibition of human KM12 cells after 2 days by XTT assay; type: functional, cell-based; settings: KM12, 48 h
How it was run: (§1)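 Test samples were supplied as DMSO solutions and applied to human colon tumour KM12 and COLO205 cells in a two-day in vitro XTT-based antiproliferative assay. Activity was expressed as IC50 (μM).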

KM12 [3] = assay: Cytotoxicity against human KM12 cells after 2 days by XTT assay; type: functional, cell-based; settings: KM12, 48 h; how it was run: as §1
COLO 205 [4] = assay: Growth inhibition of human COLO205 cells after 2 days by XTT assay; type: functional, cell-based; settings: COLO 205, 48 h; how it was run: as §1
COLO 205 [5] = assay: Cytotoxicity against human COLO205 cells after 2 days by XTT assay; type: functional, cell-based; settings: COLO 205, 48 h; how it was run: as §1

Structure (SMILES): CC(=O)O[C@H]1C[C@H]2[C@@](C)(CC[C@H]3C(C)(C)CCC[C@]23C)[C@@H]2C[C@H](O)C(C(C)=O)=C[C@@]12C [FLABELLIFERIN B]
- inhibition [1]: inactive
- IC50 (KM12 [2]): 18 µM
- IC50 (KM12 [3]): 18 µM
- IC50 (COLO 205 [4]): 20 µM
- IC50 (COLO 205 [5]): 20 µM

Structure (SMILES): C=C1[C@@H](OC(C)=O)C[C@H]2[C@@](C)(CC[C@H]3C(C)(C)CCC[C@]23C)[C@@H]1C[C@H](O)[C@H](CCOC(C)=O)C(C)=O [FLABELLIFERIN A]
- inhibition [1]: inactive
- IC50 (KM12 [2]): 15 µM
- IC50 (KM12 [3]): 15 µM
- IC50 (COLO 205 [4]): 20 µM
- IC50 (COLO 205 [5]): 20 µM
